Screening results deposited in PubChem by several laboratories.
An excerpt weighted towards active compounds, which were near 2.5% of everything screened.
TRPC6 inhibitor: mouse TRPC6 channel inhibitors, primary screen, cell-based, HEK293, membrane potential dye; actives 1.1% (n = 310,000); B-score at 10 µM; ACh-evoked depolarization; hits give low values; Short transient receptor potential channel 6 (Mus musculus), Q61143; AID 2553, 2010;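 active means B-score under library mean minus 3 SD, initial fluorescence not abnormally high, positive integrated signal ratio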;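 further: B-score derived from integrated fluorescence ratio over the kinetic read; more negative B-score means stronger inhibition of depolarization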
DSG3 Ab inh: inhibitors of pemphigus antibody binding to DSG3, primary screen, biochemical, bead-based, flow cytometry, scFv-GFP; actives 0.48% (n = 310,000); binding (percent of control), % at 10 µM; DSG3-coupled beads, scFv-anti-DSG3-GFP binding; hits give low values; AID 588358, 2011;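 active means binding more than 3 SD below its plate's average and above zero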;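 further: hits lower antibody fragment binding to DSG3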
TRPC4 PAM: positive allosteric modulators of TRPC4, primary screen, cell-based, mouse TRPC4beta, HEK293 mu-opioid, Fluo-4 calcium; Short transient receptor potential channel 4 (Mus musculus), Q9QUQ5; DAMGO EC20, Fluo-4 Ca2+ flux; hits give high values; B-score at 10 µM; actives 0.42% (n = 310,000);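 active means B-score of calcium response area above 5 SD of library B-scores, with initial fluorescence ratio within 5 SD of library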;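 further: B-score of integrated fluorescence ratio over time as area under calcium response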
TRPC6 activator: mouse TRPC6 channel activators, primary screen, cell-based, HEK293, membrane potential dye; Short transient receptor potential channel 6 (Mus musculus), Q61143; HEK293-TRPC6 membrane potential dye fluorescence; hits give high values; B-score at 10 µM; actives 0.13% (n = 310,000);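 active means B-score of the integrated fluorescence ratio above library mean plus 3 SD, and starting fluorescence ratio within library mean plus 5 SD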;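 further: higher score means more depolarization so channel activation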
TRPC4 block: inhibitors of mouse TRPC4 channel, primary screen, Fluo4 calcium, HEK293 TRPC4beta/mu-opioid cells; Short transient receptor potential channel 4 (Mus musculus), Q9QUQ5; DAMGO-evoked Fluo4 calcium flux; hits give low values; B-score at 10 µM; actives 0.39% (n = 300,000);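 active means B-score over 3 SD under the library average, no early fluorescence shift, positive overall ratio signal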
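Assay system: TRPC4beta/mu-opioid receptor HEK293 cell line; compound dosing: single concentration per test compound; detection: Fluo4 Ca2+ flux fluorescence; evaluation: per-well B score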
TRPC4 act: activators of mouse TRPC4 channel, primary screen, Fluo4 calcium, HEK293 TRPC4beta/mu-opioid cells | Short transient receptor potential channel 4 (Mus musculus), Q9QUQ5 | Fluo4 calcium fluorescence; hits give high values | B-score at 10 µM | actives 0.49% (n = 310,000);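 active means B-score above 5 SD of library B-scores, and initial fluorescence ratio not above library mean plus 5 SD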;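 further: positive B-score marks a calcium rise read as TRPC4 activation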
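Assay system: HEK293 stable line with TRPC4beta plus mu-opioid receptor; schedule: 45 min room-temperature Fluo4 loading, 110 s read; technique: kinetic Fluo4 calcium fluorescence; evaluation: integrated baseline-normalised fluorescence ratio, converted to per-well B score; controls: buffer (low) and maximal DAMGO (high)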
Numbers without * were called inactive; i = inactive; / = not tested or not shown.

SMILES	TRPC6 inhibitor	DSG3 Ab inh	TRPC4 PAM	TRPC6 activator	TRPC4 block	TRPC4 act
Cc1ccsc1C(=O)OCC(=O)NCCNC(=O)COC(=O)c1sccc1C	i	106.2	i	i	-7*	i
Cc1ccsc1C(=O)OCC(=O)NCc1ccc2c(c1)OCO2	i	51.9*	i	i	i	i
O=C(N/N=C/C(Cl)=C\c1ccccc1)c1ccco1	i	88.5*	i	i	i	i
Cc1cc(C)cc(NCc2cc3c(cc2[N+](=O)[O-])OCO3)c1	i	98.5	i	i	i	i
CCCn1c2ccccc2c2nnc(SCCN3CCOCC3)nc21	i	95.8	i	i	i	i
Cc1cc(NCCN2CCCCC2)n2c(nc3ccccc32)c1C#N	-8.11*	/	i	i	i	i
Cc1cccc(CC(Cc2nc3ccccc3[nH]2)c2nc3ccccc3[nH]2)c1 (configuration not stated)	i	98.0	i	i	i	i
CCC(CC)C(=O)Nc1nnc(S(=O)(=O)N2c3ccccc3CC2C)s1 (configuration not stated)	i	-14.5*	i	i	i	i
Cc1snc(S(=O)(=O)/C(C#N)=N/Nc2cccc(C(F)(F)F)c2)c1C#N	i	73.8*	i	i	i	i
CCc1cccc(NC(=O)c2cccc3c2C(=O)N(C2CCCCC2)C3)c1	i	75.9	i	i	i	i
CNC(=S)N/N=C/c1ccc(-c2cc([N+](=O)[O-])ccc2Cl)o1	i	-11.7*	i	i	i	i
Cc1cccc(NC(=O)CN2C(=O)NC3(CCCC3)C2=O)n1	i	99.7	i	i	i	i
COc1cccc(Nc2ccc([N+](=O)[O-])c3nonc23)c1	i	124.8	i	i	i	i
CC1(C(=O)Nc2ccc3c(c2)OCO3)CC1(Cl)Cl (configuration not stated)	i	97.6	i	i	i	i
OC(CNC1CCCc2ccccc21)COc1c(Cl)cccc1Cl (configuration not stated)	i	103.5	i	i	-5*	44*
CC(C)(C)C(=O)Nc1sc2c(c1C#N)CCN(Cc1ccccc1)C2	i	106.7	i	13.2*	i	i
Cc1ccc(-c2csc3ncn(C(C)C(=O)O)c(=O)c23)cc1 (configuration not stated)	i	100.6	i	i	i	i
COc1cccc(C2c3c(oc4ccccc4c3=O)C(=O)N2Cc2ccco2)c1 (configuration not stated)	i	67.5*	i	i	i	i
O=C(OCCN1CCCCC1)c1ccccc1Br	i	104.0	i	i	i	i
COc1cc(/C=C2/C(=O)ON=C2c2ccccc2)ccc1O	i	128.1	i	i	i	i
COc1ccc(N2CCN(S(=O)(=O)CCNC(=O)COc3ccc(Cl)cc3)CC2)cc1	i	/	i	i	i	i
CCCC(C(=O)NC1CCCC1)N(C(=O)Cn1nnc(-c2ccc(C)o2)n1)C1CCCC1 (configuration not stated)	i	89.6*	i	i	i	i
NC(=O)c1nsc(C(=O)N(Cc2ccco2)C(C(=O)NCC2CCCO2)c2ccc(O)cc2)c1N (configuration not stated)	i	/	i	i	i	i
Cc1cccc(OC(=O)NCCOC(=O)N(O)c2ccc(Cl)cc2)c1	i	-26.1*	i	i	i	i
NNc1nc(-c2ccccc2Cl)nc2sc3c(c12)CCCC3	i	82.2	12*	i	i	i
SMILES	TRPC6 inhibitor	DSG3 Ab inh	TRPC4 PAM	TRPC6 activator	TRPC4 block	TRPC4 act
COc1ccc(NS(=O)(=O)c2cc(C)ccc2OC)cc1OC	i	/	i	i	i	i
CN(CCc1ccccc1)C(=O)c1ccc(NC(=O)Cc2ccc(NC(=O)C3CCCN(S(=O)(=O)c4cccc([N+](=O)[O-])c4)C3)cc2)cc1 (configuration not stated)	/	97.4	/	/	/	/
NC(=O)CC(NC(=O)Cc1cccc2ccccc12)c1ccc(NC2CC3CCC2C3)c([N+](=O)[O-])c1 (configuration not stated)	i	101.0	i	i	i	i
COc1ccc(CCNC(=O)c2cc3c(=O)n4ccccc4nc3n(C3CCCCC3)c2=N)cc1	i	93.8	i	i	i	i
CCCC1C(=O)Nc2ccccc2N1C(=O)c1ccc(C(C)(C)C)cc1 (configuration not stated)	i	101.4	16*	i	i	i
O=C(O)c1ccc(-n2ncc3c2/C(=C\c2cccc([N+](=O)[O-])c2)CC3)cc1	/	34.1*	/	/	/	/
Cn1c(C(=O)N2CCN(c3ccccc3)CC2)cc2cc(Cl)ccc21	i	82.5	i	i	i	i
COc1ccc(Cl)cc1NC(=O)NCC1CCN(Cc2cc(C)ccc2C)CC1	i	111.0	i	i	i	i
Cc1ccc(Nc2ccc(S(=O)(=O)N3CCOCC3)cc2[N+](=O)[O-])cc1C	i	104.0	18*	i	i	i
O=C(O)CCCN1C(=O)/C(=C\c2ccc(-c3nc4ccccc4s3)o2)SC1=S	i	73.5*	19*	i	i	i
COC(=O)c1ccc(C#Cc2ccccc2)o1	i	102.9	i	i	i	i
O=C(CCc1ccccc1)NNC(=S)NC(=O)c1ccc(Cl)cc1	i	/	i	i	i	211*
O=C(CN1CCN(S(=O)(=O)c2cc(Cl)ccc2Cl)CC1)Nc1ccc2c(c1)OCCO2	-5.61*	97.3	i	i	i	57*
O=C(NCCCN1CCCC1=O)c1c(O)nc2sccn2c1=O	i	98.7	i	i	i	i
Cc1cc(CN(C)C(=O)c2ccc(OC3CCN(CCc4ccccc4)CC3)cc2)on1	i	116.7	i	i	i	i
COc1ccc(S(=O)(=O)N2CCN(c3ccc(F)cc3)CC2)cc1C(=O)N1CCOCC1	i	92.4	i	i	i	i
c1cnc2nc3c4ccccc4c4ccccc4c3nc2c1	/	78.5*	/	/	/	/
